PubChem BioAssay
Results filed as inconclusive are left out.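 How the source made its calls, unless noted: active means growth inhibition above 25% in both replicates, a cutoff set 3 SD above the mean; inconclusive means above 25% in only one replicate; inactive means the rest.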

Key:
[1] = S. cerevisiae growth inhibition in permissive medium (OD615), pilot counter-assay for S. cerevisiae lifespan shortening project, permissive growth control (AID 705); conditions: OD615, 24 h, at 10 µM, stronger effect = higher value
Method in brief: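 assay system = Saccharomyces cerevisiae strain carrying genetically modified DeaD replicative-lifespan system | medium = SC raffinose/galactose permissive medium | dosing = 10 µM single dose, 0.25% DMSO | schedule = 24 h compound exposure at 30 °C after 4 h pre-growth | measured by = OD at 615 nm | read-out basis = growth inhibition from lowered OD615 after 24 h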

[2] = S. cerevisiae growth inhibition in restrictive medium, OD615, pilot screen, restrictive growth control, yeast lifespan reduction project (AID 706;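 active means growth inhibition above a set limit, 3 SD over mean compound inhibition, in both replicates, cut at about 43% in these data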;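 further: modified DeaD lifespan yeast strain shifted to restrictive glucose medium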); conditions: OD615, 48 h, at 10 µM, stronger effect = higher value
Method in brief: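 Buffer or medium: CSMM-D glucose medium. Material: genetically modified Saccharomyces cerevisiae, DeaD replicative lifespan assay strain. Times: 48 h compound exposure at 30 °C. Measured by: optical density at 615 nm.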

[3] = doxorubicin toxicity protection in MRP-1 cells – H69AR cells, CellTiter-Glo, duplicate, MRP-1 activator project, pilot screen (AID 807;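 active means viability increase at or above a cutoff of the median across tested compounds plus 3 SD, cut at about 8.5% in these data, passing the limit was not always enough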;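 further: compound pretreatment 18-22 h then 72 h combined with doxorubicin; 0% = doxorubicin alone and 100% = vehicle without doxorubicin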); conditions: H69AR viability with doxorubicin, CellTiter-Glo luminescence; at 10 µM; stronger effect = higher value
[4] = viability of HCT116 without oncogenic beta-catenin – human colon tumor cells, pilot screen (AID 823;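 active means cell viability at or below a set limit in both duplicate runs, the limit being the all-compound median minus 4 SD, cut at about 23% in these data, passing the limit was not always enough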;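 further: 0% = wells killed by 20 µM Hyamine and 100% = untreated DMSO cell wells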); conditions: HCT116 beta-catenin knockout viability, CellTiter-Glo, 60 h; at 10 µM; stronger effect = lower value
[5] = viability of PTEN-null HCT116 cells – cell-based, HCT116 clonal line, CellTiter-Glo, pilot screen (AID 824;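 active means viability at or below 27.92% in each of two runs, the all-compound median minus 4 SD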;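 further: 0% = 20 µM Hyamine control and 100% = vehicle cell control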); conditions: HCT116 PTEN-deleted viability, 60 h, at 10 µM, stronger effect = lower value
[6] = RAM pathway blockade in budding yeast – dse1pr::URA3 reporter, 5-FOA selection, pilot screen (AID 869;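 active means inhibition over a set limit, the all-compound mean plus 3 SD, in both replicate runs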;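 further: 0% = DMSO wells with no growth and 100% = 10 µM 1-NA-PP1 with full growth; RAM network block rescues cells from 5-FOA so hits raise OD615 growth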); conditions: S. cerevisiae dse1pr::URA3 5-FOA growth, OD615, 2 d; at 10 µM; stronger effect = higher value; strain carries analog-sensitive mutant Cbk1 kinase
[7] = RAM signaling pathway blockade in yeast – S. cerevisiae, Pdr1DBD-CYC8 efflux-inhibited sensitized strain, primary screen (AID 1298;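 active means RAM network inhibition above 8.4% in each of two replicates, 3 SD over the compound average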;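 further: 0% = DMSO untreated cells without growth and 100% = 10 µM 1-NA-PP1 full growth; higher means more yeast growth rescued from 5-FOA killing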); conditions: S. cerevisiae cbk1-as DSE1-URA3 strain, 5-FOA growth OD615, 2 d; at 50 µM; stronger effect = higher value

COc1ccc(OC)c(NC(=O)CNC(=O)Cn2ccc3ccccc3c2=O)c1
inactive: growth inhibition [1] -9.38% | growth inhibition [2] 10.5% | viability increase [3] -1.6% | viability [4] 104% | viability [5] 90.5% | inhibition [6] 3.29% | RAM network inhibition [7] -0.05%

CCOC(=O)c1cc(-c2nnc(-c3ccc(Cl)cc3)o2)c(C)nc1C
inactive: growth inhibition [1] -16.3% | growth inhibition [2] -14.2% | viability increase [3] -0.9% | viability [4] 99.7% | viability [5] 93.6% | inhibition [6] 2.19% | RAM network inhibition [7] 2.13%

c1ccc(-c2ccc(-c3nc(-c4ccncc4)no3)cc2)cc1
inactive: growth inhibition [1] 14.4% | growth inhibition [2] 14.4% | viability increase [3] 2.99% | viability [4] 66.4% | viability [5] 82.5% | inhibition [6] 1.32% | RAM network inhibition [7] 2.1%

CC(C)N1C(=O)CCC1C(=O)NCc1ccccc1Cl (configuration not stated)
inactive: growth inhibition [1] -8.36% | growth inhibition [2] -6.72% | viability increase [3] -2.27% | viability [4] 96% | viability [5] 98.9% | inhibition [6] 1.68% | RAM network inhibition [7] 0.01%

Brc1ccccc1OCCCN1CCOCC1
inactive: growth inhibition [1] -11.7% | growth inhibition [2] -9.51% | viability increase [3] 1.1% | viability [4] 97.8% | viability [5] 98.2% | inhibition [6] 1.48% | RAM network inhibition [7] 4.22%

O=S(=O)(NCC(c1cccnc1)N1CCN(Cc2ccccc2)CC1)c1ccccc1 (configuration not stated)
inactive: growth inhibition [1] -10% | growth inhibition [2] -15.8% | viability increase [3] -2.02% | viability [4] 101% | viability [5] 92.8% | inhibition [6] 1.57% | RAM network inhibition [7] 0.96%

COc1cccc(-c2cc(C(=O)N3CCN(c4ncccn4)CC3)c3ccccc3n2)c1
inactive: growth inhibition [1] 0.09% | growth inhibition [2] -2.04% | viability increase [3] -6.25% | viability [4] 62% | viability [5] 64% | inhibition [6] 1.14% | RAM network inhibition [7] -0.21%

CC(=O)c1ccc(NC(=O)CSc2nc3nc(C)cc(C)n3n2)cc1
inactive: growth inhibition [1] -20.6% | growth inhibition [2] -8.37% | viability increase [3] -1.88% | viability [4] 101% | viability [5] 93.9% | inhibition [6] 2.34% | RAM network inhibition [7] 2.78%

COC(=O)c1cc(COc2ccc3oc(C)c(C(=O)OC)c3c2)c(C)o1
inactive: growth inhibition [1] 4.47% | growth inhibition [2] -14.8% | viability increase [3] 0.77% | viability [4] 74.4% | viability [5] 74.5% | inhibition [6] 2.19% | RAM network inhibition [7] 3.15%

Cc1cc(C)c2c(=O)[nH]n(C3CCOC(C)(C)C3)c2n1 (configuration not stated)
inactive: growth inhibition [1] -4.97% | growth inhibition [2] -0.145% | viability increase [3] -0.16% | viability [4] 107% | viability [5] 99.8% | inhibition [6] -0.37% | RAM network inhibition [7] 1.49%

CCC(C)NC(=O)CNC(=O)Cn1c(C)cc2ccccc2c1=O (configuration not stated)
inactive: growth inhibition [1] -4.49% | growth inhibition [2] -8.84% | viability increase [3] -2.27% | viability [4] 102% | viability [5] 94.2% | inhibition [6] 0.04% | RAM network inhibition [7] 4.72%

O=C(Cn1cc2c(n1)CCCC2)Nc1ccccc1Cl
inactive: growth inhibition [1] -4.82% | growth inhibition [2] -3.03% | viability increase [3] -1.53% | viability [4] 99.4% | viability [5] 98.9% | inhibition [6] 1.91% | RAM network inhibition [7] 1.47%

COC(=O)C1=C(C)n2cnnc2NC1c1ccc(Cl)cc1 (configuration not stated)
inactive: growth inhibition [1] 0.905% | growth inhibition [2] -4.44% | viability increase [3] 0.28% | viability [4] 104% | viability [5] 97.2% | inhibition [6] 1.27% | RAM network inhibition [7] -0.92%

COc1ccccc1OCC(=O)NC1CCCCCC1
inactive: growth inhibition [1] -5.33% | growth inhibition [2] -8.23% | viability increase [3] -0.27% | viability [4] 96.3% | viability [5] 88.8% | inhibition [6] -0.49% | RAM network inhibition [7] 0.78%

COc1ccc(OC)c(C(C)NC(=O)c2ccco2)c1 (configuration not stated)
inactive: growth inhibition [1] -6.2% | growth inhibition [2] 2.66% | viability increase [3] -5.99% | viability [4] 40.8% | viability [5] 35.4% | inhibition [6] 0.005% | RAM network inhibition [7] 0.72%

CCOc1ccc(C(=O)Nc2cc(C)c3c(=O)oc4ccccc4c3n2)cc1
inactive: growth inhibition [1] -0.2% | growth inhibition [2] 9.54% | viability increase [3] -7.84% | viability [4] 65% | viability [5] 40.8% | inhibition [6] 1.54% | RAM network inhibition [7] 1.29%

CCc1ccccc1N1CC23C=CC(O2)C(C(=O)OC)C3C1=O (configuration not stated)
inactive: growth inhibition [1] -17.5% | growth inhibition [2] -18.8% | viability increase [3] -0.91% | viability [4] 92.7% | viability [5] 99% | inhibition [6] 0.9% | RAM network inhibition [7] 5.27%

O=C(Nc1c(C(=O)N2CCCCC2)cnn1-c1ccccc1)c1ccco1
inactive: growth inhibition [1] -2.23% | growth inhibition [2] -5.33% | viability increase [3] -0.92% | viability [4] 95.2% | viability [5] 95.5% | inhibition [6] 1.14% | RAM network inhibition [7] 0.25%

CCCCCn1c(=O)[nH]c2cc(C(=O)NCCCN3CCC(C)CC3)ccc2c1=O
inactive: growth inhibition [1] -6.26% | growth inhibition [2] 3.06% | viability increase [3] -6.38% | viability [4] 56.6% | viability [5] 61.9% | inhibition [6] 0.015% | RAM network inhibition [7] 3.34%

C=CCOc1cccc(C2C(C(=O)c3ccco3)=C(O)C(=O)N2CCN2CCOCC2)c1 (configuration not stated)
inactive: growth inhibition [1] -9.71% | growth inhibition [2] -10.5% | viability increase [3] -2.85% | viability [4] 94.1% | viability [5] 93.2% | inhibition [6] 0.795% | RAM network inhibition [7] -0.11%

CCN(CC)c1ccc(NC(=O)COc2ccc(C)cc2)cc1
inactive: growth inhibition [1] -8.23% | growth inhibition [2] -15.4% | viability increase [3] 0.42% | viability [4] 93.6% | viability [5] 85.3% | inhibition [6] 0.255% | RAM network inhibition [7] 0.45%

CCC(=O)c1ccc(OCC(=O)Nc2nn3cnnc3s2)cc1
inactive: growth inhibition [1] -2.54% | growth inhibition [2] 8.22% | viability increase [3] 1% | viability [4] 104% | viability [5] 102% | inhibition [6] 1.27% | RAM network inhibition [7] 6.32%

COc1ccc(F)cc1S(=O)(=O)Nc1ccc2c(c1)OCCO2
inactive: growth inhibition [1] -3.12% | growth inhibition [2] -5.07% | viability increase [3] -1.33% | viability [4] 91.1% | viability [5] 86.6% | inhibition [6] 2.45% | RAM network inhibition [7] 2.35%

CCOC(=O)N1CCN(c2c(NCc3ccccn3)c(=O)c2=O)CC1
inactive: growth inhibition [1] 8.16% | growth inhibition [2] 18.2% | viability increase [3] -1.44% | viability [4] 103% | viability [5] 96% | inhibition [6] 1.28% | RAM network inhibition [7] 1.45%

COc1ccc2c(c1OC)C(=O)OC2Nc1ccccn1 (configuration not stated)
inactive: growth inhibition [1] 10.3% | growth inhibition [2] -7.84% | viability increase [3] -2.18% | viability [4] 102% | viability [5] 99.7% | inhibition [6] 1.34% | RAM network inhibition [7] 1.17%

Cc1cc(-n2c(SCCC#N)nnc2-c2cccnc2)ccc1Cl
inactive: growth inhibition [1] -12.4% | growth inhibition [2] -22.3% | viability increase [3] -2.79% | viability [4] 98.7% | viability [5] 94.5% | inhibition [6] 3.32% | RAM network inhibition [7] 5.99%

CCOC(=O)CN1C(=O)C(O)(CC(=O)c2ccccn2)c2ccccc21 (configuration not stated)
inactive: growth inhibition [1] -10.3% | growth inhibition [2] 3.35% | viability increase [3] -4.5% | viability [4] 82.8% | viability [5] 92% | inhibition [6] 1.31% | RAM network inhibition [7] 1.78%

COc1ccc(C)cc1NC(=O)c1nnn(CCc2ccccc2)c1N
inactive: growth inhibition [1] -5.25% | growth inhibition [2] -3.95% | viability increase [3] -5.29% | viability [4] 85.8% | viability [5] 81.5% | inhibition [6] 2.73% | RAM network inhibition [7] 3.9%

COc1ccc(C(=O)N2CCN(S(=O)(=O)c3ccc(C)cc3C)CC2)cc1OC
inactive: growth inhibition [1] -11.3% | growth inhibition [2] -13.3% | viability increase [3] 0.12% | viability [4] 93.2% | viability [5] 90.3% | inhibition [6] 1.12% | RAM network inhibition [7] 2.18%

O=C(Cn1cnc2c(cnn2-c2ccc(Cl)cc2)c1=O)NC1CCCCC1
inactive: growth inhibition [1] -1.74% | growth inhibition [2] 6.22% | viability increase [3] -3.89% | viability [4] 91.3% | viability [5] 91.7% | inhibition [6] 3.79% | RAM network inhibition [7] 2.4%

O=C(CN1CCOCC1)Nc1cc(Cl)ccc1Cl
inactive: growth inhibition [1] -13.4% | growth inhibition [2] -2.5% | viability increase [3] -2.37% | viability [4] 92.6% | viability [5] 101% | inhibition [6] 2.6% | RAM network inhibition [7] 1.66%

CCn1c(SCC(=O)Nc2nnc(C)s2)nc2c(c1=O)SC(C)C2 (configuration not stated)
inactive: growth inhibition [1] -0.875% | growth inhibition [2] -16.4% | viability increase [3] 1.14% | viability [4] 103% | viability [5] 96.6% | inhibition [6] 2.4% | RAM network inhibition [7] 2.04%

CCOCCCn1cnc2c([nH]c3cc(OC)ccc32)c1=O
inactive: growth inhibition [1] -14.1% | growth inhibition [2] -13.8% | viability increase [3] -0.55% | viability [4] 95.8% | viability [5] 96.9% | inhibition [6] 1.41% | RAM network inhibition [7] 5.51%

CCOC(=O)c1ccc(Nc2ccc(-c3ccc(OC)c(OC)c3)nn2)cc1
inactive: growth inhibition [1] -6.25% | growth inhibition [2] -20% | viability increase [3] -5.24% | viability [4] 80.8% | viability [5] 77.2% | inhibition [6] 2.08% | RAM network inhibition [7] 3.37%

COc1ccc(OC)c2c(C)cc(NCCN3CCOCC3)nc12
inactive: growth inhibition [1] -14.7% | growth inhibition [2] -2.92% | viability increase [3] -4.52% | viability [4] 81.5% | viability [5] 84.9% | inhibition [6] 1.78% | RAM network inhibition [7] 2.55%

COc1ccc(C2C(C(=O)N3CCCC3)c3cc(OC)c(OC)cc3C(=O)N2C)cc1OC (configuration not stated)
inactive: growth inhibition [1] -6.69% | growth inhibition [2] -25.4% | viability increase [3] -1.65% | viability [4] 105% | viability [5] 100% | inhibition [6] 1.54% | RAM network inhibition [7] 2.23%
